Measurements reported in ChEMBL document CHEMBL1145889, “Potent and selective inhibitors of platelet-derived growth factor receptor phosphorylation. 3. Replacement of quinazoline moiety and improvement of metabolic polymorphism of 4-[4-(N-substituted (thio)carbamoyl)-1-piperazinyl]-6,7-dimethoxyquinazoline derivatives” (J Med Chem, 2003).
Values belong to the compound of their own block, whether it stands above or below them.

Columns and labels:
Assay type in all cases: ADME, organism-based
[1] = Plasma clearance was determined after administering 1 mg/kg of compound intravenously in rat no.10 belonging to the phenotype […] (poor metaboliser); parameters: dose 1 mg/kg, route intravenous; details: iv
Method in brief: (§1)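 Male Sprague–Dawley rats (n = 4) were first phenotyped by a 3 mg/kg oral dose. Plasma taken at 30 min was run on HPLC, and a metabolite peak present marked EM, absent marked PM. After a 1-week washout, each phenotype (n = 2) received 1 mg/kg intravenously. Plasma concentration was determined by HPLC.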

[2] = Plasma clearance was determined after administering 1 mg/kg of compound intravenously in rat no.11 belonging to the phenotype […] (poor metaboliser); parameters: dose 1 mg/kg, route intravenous; details: iv; method in brief: as §1
[3] = Plasma clearance was determined after administering 1 mg/kg of compound intravenously in rat no.8 belonging to the phenotype EM (extensive metaboliser); parameters: dose 1 mg/kg, route intravenous; details: iv; method in brief: as §1
[4] = Plasma clearance was determined after administering 1 mg/kg of compound intravenously in rat no.9 belonging to the phenotype EM (extensive metaboliser); parameters: dose 1 mg/kg, route intravenous; details: iv; method in brief: as §1
[5] = Volume of distribution at steady state was determined after administering 1 mg/kg of compound intravenously in rat no.11 belonging to the phenotype EM (poor metaboliser); parameters: dose 1 mg/kg, route intravenous; details: in vivo, iv, read-out: Vdss; method in brief: as §1
[6] = Volume of distribution at steady state was determined after administering 1 mg/kg of compound intravenously in rat no.8 belonging to the phenotype EM (extensive metaboliser); parameters: dose 1 mg/kg, route intravenous; details: in vivo, iv, read-out: Vdss; method in brief: as §1
[7] = Volume of distribution at steady state was determined after administering 1 mg/kg of compound intravenously in rat no.9 belonging to the phenotype EM (extensive metaboliser); parameters: dose 1 mg/kg, route intravenous; details: in vivo, iv, read-out: Vdss; method in brief: as §1
[8] = Half-life period of intravenously administered compound (1 mg/kg) in rat no.10 belonging to the phenotype […] (poor metaboliser); details: in vivo, iv; method in brief: as §1
[9] = Half-life period of intravenously administered compound (1 mg/kg) in rat no.11 belonging to the phenotype […] (poor metaboliser); details: in vivo, iv; method in brief: as §1
[10] = Half-life period of intravenously administered compound (1 mg/kg) in rat no.8 belonging to the phenotype EM (extensive metaboliser); details: in vivo, iv; method in brief: as §1
[11] = Half-life period of intravenously administered compound (1 mg/kg) in rat no.9 belonging to the phenotype EM (extensive metaboliser); details: in vivo, iv; method in brief: as §1
[12] = Pharmacokinetic parameter (AUC) was determined after administering 1 mg/kg of compound intravenously in rat no.10 belonging to the phenotype […] (poor metaboliser); parameters: dose 1 mg/kg, route intravenous; details: in vivo, iv; method in brief: as §1
[13] = Pharmacokinetic parameter (AUC) was determined after administering 1 mg/kg of compound intravenously in rat no.11 belonging to the phenotype […] (poor metaboliser); parameters: dose 1 mg/kg, route intravenous; details: in vivo, iv; method in brief: as §1
[14] = Pharmacokinetic parameter (AUC) was determined after administering 1 mg/kg of compound intravenously in rat no.8 belonging to the phenotype EM (extensive metaboliser); parameters: dose 1 mg/kg, route intravenous; details: in vivo, iv; method in brief: as §1
[15] = Pharmacokinetic parameter (AUC) was determined after administering 1 mg/kg of compound intravenously in rat no.9 belonging to the phenotype EM (extensive metaboliser); parameters: dose 1 mg/kg, route intravenous; details: in vivo, iv; method in brief: as §1
[16] = Volume of distribution at steady state was determined after administering 1 mg/kg of compound intravenously in rat no.10 belonging to the phenotype […] (poor metaboliser); parameters: dose 1 mg/kg, route intravenous; details: in vivo, iv, read-out: Vdss; method in brief: as §1
[17] = Pharmacokinetic parameter (AUC) was determined after administering 1 mg/kg of compound intravenously in rat no.3 belonging to phenotype EM (extensive metabolizer); parameters: dose 1 mg/kg, route intravenous; details: in vivo, iv
Method in brief: (§2)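 Male Sprague–Dawley rats (nos. 1–4) were dosed intravenously at 1 mg/kg. Plasma drug concentration was measured by HPLC. Parameters were derived by model-independent analysis. Rats were classed as extensive or poor metabolizers from their plasma profiles.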

[18] = Plasma clearance was determined after administering 1 mg/kg of compound intravenously in rat no.1 belonging to phenotype EM (extensive metabolizer); parameters: dose 1 mg/kg, route intravenous; details: iv; method in brief: as §2
[19] = Plasma clearance was determined after administering 1 mg/kg of compound intravenously in rat no.2 belonging to phenotype EM (extensive metabolizer); parameters: dose 1 mg/kg, route intravenous; details: iv; method in brief: as §2
[20] = Plasma clearance was determined after administering 1 mg/kg of compound intravenously in rat no.3 belonging to phenotype EM (extensive metabolizer); parameters: dose 1 mg/kg, route intravenous; details: iv; method in brief: as §2
[21] = Plasma clearance was determined after administering 1 mg/kg of compound intravenously in rat no.4 belonging to phenotype PM (poor metabolizer); parameters: dose 1 mg/kg, route intravenous; details: iv; method in brief: as §2
[22] = Mean residence time after oral administration of 30 mg/kg of compound in rat no.5 belonging to phenotype PM (poor metabolizer); parameters: dose 30 mg/kg, route oral; details: in vivo
Method in brief: (§3)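 Male Sprague–Dawley rats (nos. 5–7) were given 30 mg/kg orally. Plasma concentration was determined by HPLC. Tmax, T1/2, MRT, Cmax and AUC came from model-independent analysis. Extensive and poor metabolizers were assigned from the concentration–time profiles.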

[23] = Mean residence time after oral administration of 30 mg/kg of compound in rat no.6 belonging to phenotype EM (extensive metabolizer); parameters: dose 30 mg/kg, route oral; details: in vivo; method in brief: as §3
[24] = Mean residence time after oral administration of 30 mg/kg of compound in rat no.7 belonging to phenotype PM (poor metabolizer); parameters: dose 30 mg/kg, route oral; details: in vivo; method in brief: as §3
[25] = Mean residence time of intravenously administered compound (1 mg/kg) in rat no.1 belonging to phenotype EM (extensive metabolizer); details: in vivo, iv; method in brief: as §2
[26] = Mean residence time of intravenously administered compound (1 mg/kg) in rat no.2 belonging to phenotype EM (extensive metabolizer); details: in vivo, iv; method in brief: as §2
[27] = Mean residence time of intravenously administered compound (1 mg/kg) in rat no.3 belonging to phenotype EM (extensive metabolizer); details: in vivo, iv; method in brief: as §2
[28] = Mean residence time of intravenously administered compound (1 mg/kg) in rat no.4 belonging to phenotype PM (poor metabolizer); details: in vivo, iv; method in brief: as §2
[29] = Volume of distribution at steady state was determined after administering 1 mg/kg of compound intravenously in rat no.1 belonging to phenotype EM (extensive metabolizer); parameters: dose 1 mg/kg, route intravenous; details: in vivo, iv, read-out: Vdss; method in brief: as §2
[30] = Volume of distribution at steady state was determined after administering 1 mg/kg of compound intravenously in rat no.2 belonging to phenotype EM (extensive metabolizer); parameters: dose 1 mg/kg, route intravenous; details: in vivo, iv, read-out: Vdss; method in brief: as §2
[31] = Volume of distribution at steady state was determined after administering 1 mg/kg of compound intravenously in rat no.3 belonging to phenotype EM (extensive metabolizer); parameters: dose 1 mg/kg, route intravenous; details: in vivo, iv, read-out: Vdss; method in brief: as §2
[32] = Volume of distribution at steady state was determined after administering 1 mg/kg of compound intravenously in rat no.4 belonging to phenotype PM (poor metabolizer); parameters: dose 1 mg/kg, route intravenous; details: in vivo, iv, read-out: Vdss; method in brief: as §2
[33] = Half-life period of intravenously administered compound (1 mg/kg) in rat no.1 belonging to phenotype EM (extensive metabolizer); details: in vivo, iv, read-out: T1/2 beta (converted); method in brief: as §2
[34] = Maximum plasma concentration was determined after administering 30 mg/kg of compound orally in rat no.5 belonging to phenotype PM (poor metabolizer); parameters: dose 30 mg/kg, route oral; details: po; method in brief: as §3
[35] = Maximum plasma concentration was determined after administering 30 mg/kg of compound orally in rat no.6 belonging to phenotype EM (extensive metabolizer); parameters: dose 30 mg/kg, route oral; details: po; method in brief: as §3
[36] = Half-life period of orally administered compound (30 mg/kg) in rat no.5 belonging to phenotype PM (poor metabolizer); details: in vivo, po; method in brief: as §3
[37] = Half-life period of orally administered compound (30 mg/kg) in rat no.6 belonging to phenotype EM (extensive metabolizer); details: in vivo, po; method in brief: as §3
[38] = Half-life period of orally administered compound (30 mg/kg) in rat no.7 belonging to phenotype PM (poor metabolizer); details: in vivo, po; method in brief: as §3
[39] = Maximum plasma concentration was determined after administering 30 mg/kg of compound orally n rat no.7 belonging to phenotype PM (poor metabolizer); parameters: dose 30 mg/kg, route oral; details: po; method in brief: as §3
[40] = Pharmacokinetic parameter (AUC) was determined after administering 1 mg/kg of compound intravenously in rat no.1 belonging to phenotype EM (extensive metabolizer); parameters: dose 1 mg/kg, route intravenous; details: in vivo, iv; method in brief: as §2
[41] = Pharmacokinetic parameter (AUC) was determined after administering 1 mg/kg of compound intravenously in rat no.4 belonging to phenotype PM (poor metabolizer); parameters: dose 1 mg/kg, route intravenous; details: in vivo, iv; method in brief: as §2
[42] = Pharmacokinetic parameter (AUC) was determined after administering 30 mg/kg of compound orally in rat no.6 belonging to phenotype EM (extensive metabolizer); parameters: dose 30 mg/kg, route oral; details: in vivo, po; method in brief: as §3
[43] = Pharmacokinetic parameter (AUC) was determined after administering 30 mg/kg of compound orally in rat no.7 belonging to phenotype PM (poor metabolizer); parameters: dose 30 mg/kg, route oral; details: in vivo, po; method in brief: as §3
[44] = Half-life period of intravenously administered compound (1 mg/kg) in rat no.2 belonging to phenotype EM (extensive metabolizer); details: in vivo, iv, read-out: T1/2 beta (converted); method in brief: as §2
[45] = Half-life period of intravenously administered compound (1 mg/kg) in rat no.3 belonging to phenotype EM (extensive metabolizer); details: in vivo, iv, read-out: T1/2 beta (converted); method in brief: as §2
[46] = Half-life period of intravenously administered compound (1 mg/kg) in rat no.4 belonging to phenotype PM (poor metabolizer); details: in vivo, iv, read-out: T1/2 beta (converted); method in brief: as §2
[47] = Maximum time of retention of orally administered compound (30 mg/kg) in rat no.5 belonging to phenotype PM (poor metabolizer); details: in vivo, po; method in brief: as §3
[48] = Maximum time of retention of orally administered compound (30 mg/kg) in rat no.6 belonging to phenotype EM (extensive metabolizer); details: in vivo, po; method in brief: as §3
[49] = Maximum time of retention of orally administered compound (30 mg/kg) in rat no.7 belonging to phenotype PM (poor metabolizer); details: in vivo, po; method in brief: as §3
[50] = Pharmacokinetic parameter (AUC) was determined after administering 30 mg/kg of compound orally in rat no.5 belonging to phenotype PM (poor metabolizer); parameters: dose 30 mg/kg, route oral; details: in vivo, po; method in brief: as §3
[51] = read-out: T1/2 alpha (converted)
[52] = read-out: T1/2 beta (converted)

clearance [1]: 13.1 mL/min/kg | clearance [2]: 17.5 mL/min/kg | clearance [3]: 14.4 mL/min/kg | clearance [4]: 13.2 mL/min/kg | Vd [5]: 0.286 L/kg | Vd [6]: 0.215 L/kg | Vd [7]: 0.252 L/kg | half-life [8, 51]: 1.9 min | half-life [8, 52]: 15.5 min | half-life [9, 51]: 3.58 min | half-life [9, 52]: 13.1 min | half-life [10, 51]: 2.69 min | half-life [10, 52]: 13.8 min | half-life [11, 51]: 2.99 min | half-life [11, 52]: 15.7 min | AUC [12]: 1280 ng·h/mL | AUC [13]: 950 ng·h/mL | AUC [14]: 1160 ng·h/mL | AUC [15]: 1260 ng·h/mL | Vd [16]: 0.232 L/kg
Compound: COCCOc1cc2c(N3CCN(C(=O)Nc4ccc(C#N)cc4)CC3)ncnc2cc1OC

AUC [17]: 2420 ng·h/mL | clearance [18]: 5.82 mL/min/kg | clearance [19]: 6.73 mL/min/kg | clearance [20]: 6.88 mL/min/kg | clearance [21]: 0.707 mL/min/kg | MRT [22]: 514 min | MRT [23]: 235 min | MRT [24]: 382 min | MRT [25]: 39 min | MRT [26]: 23.4 min | MRT [27]: 21 min | MRT [28]: 252 min | Vd [29]: 0.22 L/kg | Vd [30]: 0.16 L/kg | Vd [31]: 0.15 L/kg | Vd [32]: 0.18 L/kg | half-life [33]: 58.2 min | Cmax [34]: 50700 ng/mL | Cmax [35]: 5220 ng/mL | half-life [36]: 315 min | half-life [37]: 152 min | half-life [38]: 204 min | Cmax [39]: 35200 ng/mL | AUC [40]: 2870 ng·h/mL | AUC [41]: 23600 ng·h/mL | AUC [42]: 26300 ng·h/mL | AUC [43]: 455000 ng·h/mL | half-life [44]: 27 min | half-life [45]: 23.4 min | half-life [46]: 186 min | Tmax [47]: 480 min | Tmax [48]: 120 min | Tmax [49]: 120 min | AUC [50]: 815000 ng·h/mL
Compound: COc1cc2ncnc(N3CCN(C(=O)Nc4ccc(C#N)cc4)CC3)c2cc1OC
